Source: ChEMBL document CHEMBL3797060, “Discovery of 5-Chloro-1-(5-chloro-2-(methylsulfonyl)benzyl)-2-imino-1,2-dihydropyridine-3-carboxamide (TAK-259) as a Novel, Selective, and Orally Active α1D Adrenoceptor Antagonist with Antiurinary Frequency Effects: Reducing Human Ether-a-go-go-Related Gene (hERG) Liabilities” (J Med Chem, 2016)

Assays:
[1] = molecular target: Voltage-gated inwardly rectifying potassium channel KCNH2 (Homo sapiens, UniProt Q12809); assay: Inhibition of human ERG channel expressed in CHO cells assessed as peak tail current at 10 uM incubated for 5 mins by patch-clamp assay; type: cell-based; details: cho, 5 min, 10 µM
Method in brief: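 CHO cells stably expressing hERG, grown at 32 °C, 5% CO2 in Ham's F-12 with 10% FBS and 500 µg/mL Geneticin. Population patch clamp with PBS (Ca/Mg) outside, KCl/MgCl2/EGTA/HEPES pH 7.3 inside, amphotericin B perforation. Holding −80 mV, step to 40 mV 2 s, then −50 mV 2 s. Peak tail current taken before and after 5 min compound exposure, inhibition = 100 − post/pre×100, n = 3 or 4.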

CYP3A4 = CYP3A4 (Homo sapiens, UniProt P08684); assay: Reversible inhibition of CYP3A4 in human liver microsomes at 10 uM using midazolam as substrate incubated for 10 mins by LC/MS/MS analysis; type: ADME; details: probe midazolam
Method in brief: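 Midazolam incubated with 0.1 mg/mL microsomes and test compound at 37 °C. Stopped with acetonitrile/water and centrifuged. 1'-Hydroxymidazolam peak measured in the supernatant.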

[2] = Clearance in human liver microsomes at 1 uM after 15 to 30 mins by LC/MS/MS analysis; type: ADME; details: read-out: CLH
Method in brief: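 Incubated with 0.2 mg/mL microsomal protein in 50 mM potassium phosphate, pH 7.4. Reaction started with an NADPH-generating system (MgCl2, glucose-6-phosphate, β-NADP+, G6P dehydrogenase). Stopped with acetonitrile at 15 and 30 min, then analysed for remaining compound. Metabolic velocity taken as the slope of the concentration-time plot.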

[3] = Permeability of compound at pH 7.4 by PAMPA; type: ADME; details: read-out: permeability

Sequence of CYP3A4 (P08684 whole entry): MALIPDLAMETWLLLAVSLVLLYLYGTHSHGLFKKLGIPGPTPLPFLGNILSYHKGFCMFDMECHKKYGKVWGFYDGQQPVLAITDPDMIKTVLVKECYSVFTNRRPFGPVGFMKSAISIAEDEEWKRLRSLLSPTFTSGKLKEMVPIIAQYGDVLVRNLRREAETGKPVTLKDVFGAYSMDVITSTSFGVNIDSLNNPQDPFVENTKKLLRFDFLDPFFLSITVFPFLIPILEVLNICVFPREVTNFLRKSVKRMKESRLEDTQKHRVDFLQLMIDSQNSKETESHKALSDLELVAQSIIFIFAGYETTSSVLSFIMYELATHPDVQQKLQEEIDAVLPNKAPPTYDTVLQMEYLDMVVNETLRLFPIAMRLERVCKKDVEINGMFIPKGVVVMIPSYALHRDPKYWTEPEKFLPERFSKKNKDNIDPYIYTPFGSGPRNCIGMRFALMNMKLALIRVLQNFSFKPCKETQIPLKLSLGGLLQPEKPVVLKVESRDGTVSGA
Sequence of Voltage-gated inwardly rectifying potassium channel KCNH2 (Q12809 whole entry): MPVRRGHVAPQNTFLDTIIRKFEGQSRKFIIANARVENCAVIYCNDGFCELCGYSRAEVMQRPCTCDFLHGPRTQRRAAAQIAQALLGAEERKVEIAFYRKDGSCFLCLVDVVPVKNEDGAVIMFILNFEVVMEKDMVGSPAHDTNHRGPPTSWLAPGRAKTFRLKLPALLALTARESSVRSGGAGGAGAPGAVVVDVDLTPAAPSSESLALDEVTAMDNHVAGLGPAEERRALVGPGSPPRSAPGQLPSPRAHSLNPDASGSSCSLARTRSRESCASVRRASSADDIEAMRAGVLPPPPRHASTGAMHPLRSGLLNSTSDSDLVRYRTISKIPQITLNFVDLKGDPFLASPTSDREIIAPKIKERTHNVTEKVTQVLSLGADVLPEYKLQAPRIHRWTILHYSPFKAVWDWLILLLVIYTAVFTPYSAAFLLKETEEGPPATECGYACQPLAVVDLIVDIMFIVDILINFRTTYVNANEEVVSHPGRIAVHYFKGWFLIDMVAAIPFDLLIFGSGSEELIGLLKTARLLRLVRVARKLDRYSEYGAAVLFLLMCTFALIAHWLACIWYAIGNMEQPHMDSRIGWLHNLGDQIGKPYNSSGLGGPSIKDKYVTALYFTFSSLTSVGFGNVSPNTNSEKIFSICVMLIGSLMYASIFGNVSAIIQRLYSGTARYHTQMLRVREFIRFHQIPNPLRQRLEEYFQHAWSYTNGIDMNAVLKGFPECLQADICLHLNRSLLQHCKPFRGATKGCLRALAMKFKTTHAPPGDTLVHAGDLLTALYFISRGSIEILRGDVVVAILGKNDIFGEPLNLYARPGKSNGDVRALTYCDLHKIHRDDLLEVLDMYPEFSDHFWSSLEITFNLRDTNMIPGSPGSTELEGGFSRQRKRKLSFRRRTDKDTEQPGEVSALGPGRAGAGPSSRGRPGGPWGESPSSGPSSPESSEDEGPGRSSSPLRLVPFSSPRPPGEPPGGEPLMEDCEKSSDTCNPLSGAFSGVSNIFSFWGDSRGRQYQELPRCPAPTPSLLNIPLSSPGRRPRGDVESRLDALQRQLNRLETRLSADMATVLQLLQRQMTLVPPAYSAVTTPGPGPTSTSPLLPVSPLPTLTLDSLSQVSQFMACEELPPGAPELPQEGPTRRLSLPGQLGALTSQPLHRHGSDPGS

Cl.N=c1c(C(N)=O)cc(Cl)cn1Cc1cccc(Cl)c1
inhibition (INH) [1]: 47% | inhibition at 10 min, 10 µM (CYP3A4): -1.6% | microsomal CLint at 1 µM [2]: 3 µL/min/mg | Papp [3]: 11.6 ×10⁻⁶ cm/s
